# Results from ChEMBL document CHEMBL1221375, “Structure-activity relationship study of glaziovianin A against cell cycle progression and spindle formation of HeLa S3 cells” (Bioorg Med Chem Lett, 2010).
# Calls of active or inactive are those of the source. The rule behind the calls is not given here.
# Columns and labels:
# [1] = Cytotoxicity against human HeLaS3 cells after 48 hrs by […] assay; type: functional, cell-based; details: HeLa S3, 48 h
# Method in brief: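 HeLa S₃ cells seeded at 3 × 10³ cells/well and incubated overnight, then exposed to a range of compound concentrations for 48 h. WST-8 reagent added for 2 h and absorbance read at 450 nm. Viability (% control) = (sample absorbance − blank) / (0 µM well absorbance) × 100.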
# [2] = Cytotoxicity against human HeLaS3 cells after 48 hrs by […] assay relative to glaziovianin A; type: functional, HeLa S3
# [3] = Cell cycle arrest in human HeLaS3 cells assessed as abnormal spindle structures with unaligned chromosomes at 1 uM after 18 hrs; type: functional, cell-based; details: HeLa S3
# Method in brief: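 HeLa S₃ cells given 1 µM compound or DMSO for 18 h. Microtubules immunostained with anti-α-tubulin antibody (DM1A) and chromosomes stained with Hoechst 33258. Spindle structures and chromosome alignment assessed by fluorescence microscopy.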
# [4] = Cell cycle arrest in human HeLaS3 cells assessed as accumulation at M phase at 1 uM after 18 hrs by flow cytometry; type: functional, cell-based; details: HeLa S3
# Method in brief: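 HeLa S3 cells exposed 18 h to 1 μM compound, DMSO as vehicle control. Cells then fixed in cold (−20 °C) 70% EtOH (v/v), stained with propidium iodide. DNA content distribution obtained from total fluorescence intensities by quantitative flow cytometry.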
Compound,IC50 [1],Ratio [2],Activity [3],Activity [4]
COc1cc2c(=O)c(-c3cc(OC)c4c(c3OC)OCO4)coc2cc1O,> 100 µM,–,–,–
C#CCOc1cc2occ(-c3cc(OC)c4c(c3OC)OCO4)c(=O)c2cc1OC,0.74 µM,0.8,–,–
COc1cc2c(=O)c(-c3cc(OC)c4c(c3OC)OCO4)coc2cc1OC1CCCCO1 (stereo not drawn),> 100 µM,–,–,–
COc1cc2occ(-c3ccc4c(c3)OCO4)c(=O)c2cc1OC,56.2 µM,0.01,–,–
COc1cc(-c2coc3cc(OC)c(OC)c(OC)c3c2=O)c(OC)c2c1OCO2,> 100 µM,–,–,–
COc1cc2occ(-c3cc(OC)c(OC)c(OC)c3OC)c(=O)c2cc1OC,22 µM,0.027,–,–
C=CCOc1cc2occ(-c3cc(OC)c4c(c3OC)OCO4)c(=O)c2cc1OC,0.19 µM,3.1,Active,Active
COc1cc2c(=O)c(-c3cc(OC)c4c(c3OC)OCO4)coc2cc1OCc1ccccc1,0.75 µM,0.79,–,–
COc1cc2occ(-c3cc(OC)c4c(c3OC)OCO4)c(=O)c2cc1OC [GLAZIOVIANIN A],0.59 µM,–,–,Active
COc1cc2occ(-c3cc(OC)c4c(c3OC)OC(C)(C)O4)c(=O)c2cc1OC,> 100 µM,–,–,–
